Measured values from ChEMBL document CHEMBL1135910, “Beta-C-mannosides as selectin inhibitors” (J Med Chem, 2002).
pIC50: −log10 of the molar value.

Target: Alpha-1-acid glycoprotein 1 (Homo sapiens, UniProt P02763)
Experiment: Ability to inhibit the binding of E-selectin to human recombinant AGP (alpha-1 acid glycoprotein) in a E-selectin assay
How it was run: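 ELISA read-out. Soluble E-selectin binding to human recombinant AGP bearing five sLex per molecule. Compounds screened at 5 mM, with percent inhibition recorded.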

Alpha-1-acid glycoprotein 1, sequence (P02763 whole entry): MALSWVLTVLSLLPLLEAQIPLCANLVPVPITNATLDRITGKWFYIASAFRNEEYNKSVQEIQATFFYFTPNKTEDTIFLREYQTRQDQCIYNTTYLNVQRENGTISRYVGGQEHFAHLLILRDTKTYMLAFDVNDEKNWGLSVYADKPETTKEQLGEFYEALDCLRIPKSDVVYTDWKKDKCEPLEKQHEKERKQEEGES

| Inhibition | pIC50 | Structure (SMILES) |
| --- | --- | --- |
| 45% |  | O=C(O)CC[C@H](NC(=O)CC1OC(CNC(=O)CC(=O)Nc2ccc(Cl)cc2Cl)C(O)C(O)C1O)C(=O)O (stereo not given in full) |
| 42% |  | Cc1ccc(COc2ccsc2C(=O)NCC2OC(CC(=O)N[C@@H](CCC(=O)O)C(=O)O)C(O)C(O)C2O)cc1 (stereo not given in full) |
|  | 2.30 | C[C@@H](NC(=O)c1ccccc1C(=O)NCC1OC(CC(=O)N[C@@H](CCC(=O)O)C(=O)O)C(O)C(O)C1O)c1ccccc1 (stereo not given in full) |
| 43% |  | CC(C)(C)c1ccc(COc2ccsc2C(=O)NCC2OC(CC(=O)N[C@@H](CCC(=O)O)C(=O)O)C(O)C(O)C2O)cc1 (stereo not given in full) |
|  | 2.10 | CC(=O)N[C@H]1[C@H]([C@H](O)[C@H](O)CO)O[C@@](O[C@H]2[C@@H](O)[C@@H](CO)O[C@@H](O[C@@H]([C@H](O[C@@H]3O[C@@H](C)[C@@H](O)[C@@H](O)[C@@H]3O)[C@H](C=O)NC(C)=O)[C@H](O)CO)[C@@H]2O)(C(=O)O)C[C@@H]1O [SIALYL LEWIS X] |
